According to ChEMBL document CHEMBL4354840, “Discovery of a Small Side Cavity in Sphingosine Kinase 2 that Enhances Inhibitor Potency and Selectivity” (J Med Chem, 2020):
The source made the active and inactive calls. The rule behind the calls is not given here.

Legend:
[1] = target: T1, Sphingosine kinase 2 (Homo sapiens) (UniProt Q9NRA0); experiment: Inhibition of recombinant human SphK2 transfected in HEK293T cells at 0.3 uM using D-erythro-sphingosine as substrate incubated for 20 mins in presence of [gamma32P]-ATP by liquid scintillation counting method relative to control; format: cell-based
T1 sequence (whole entry): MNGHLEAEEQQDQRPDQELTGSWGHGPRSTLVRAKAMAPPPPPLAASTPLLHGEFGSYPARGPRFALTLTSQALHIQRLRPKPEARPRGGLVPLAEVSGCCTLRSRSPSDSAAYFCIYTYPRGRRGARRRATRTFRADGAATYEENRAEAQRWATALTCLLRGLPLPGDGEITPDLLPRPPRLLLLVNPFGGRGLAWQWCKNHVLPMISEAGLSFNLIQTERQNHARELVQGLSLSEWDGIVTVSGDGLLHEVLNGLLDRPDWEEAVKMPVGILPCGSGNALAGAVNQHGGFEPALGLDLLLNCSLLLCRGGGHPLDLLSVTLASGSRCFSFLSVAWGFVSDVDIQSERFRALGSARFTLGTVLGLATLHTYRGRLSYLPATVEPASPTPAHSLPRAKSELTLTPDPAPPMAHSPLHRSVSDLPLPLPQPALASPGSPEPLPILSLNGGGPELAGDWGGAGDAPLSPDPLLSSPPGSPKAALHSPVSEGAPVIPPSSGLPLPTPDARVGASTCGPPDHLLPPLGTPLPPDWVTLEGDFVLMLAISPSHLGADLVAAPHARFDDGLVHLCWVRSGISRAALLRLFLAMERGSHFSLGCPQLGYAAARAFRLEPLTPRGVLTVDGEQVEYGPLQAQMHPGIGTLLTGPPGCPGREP
In short: (§1)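 Human SphK2 recombinant protein isolated from cell lysate. Reaction contained 10 μM sphingosine and 250 μM γ-[32P]ATP, with or without inhibitor. Product was read by scintillation counting. Activity is expressed as % of the no-inhibitor control. Compounds were tested at 1.0 and 0.3 μM in triplicate.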

[2] = target: T1, Sphingosine kinase 2 (Homo sapiens); experiment: Inhibition of recombinant human SphK2 transfected in HEK293T cells at 1 uM using D-erythro-sphingosine as substrate incubated for 20 mins in presence of [gamma32P]-ATP by liquid scintillation counting method relative to control; in short: as §1
[3] = target: T2, Sphingosine kinase 2 (Homo sapiens, UniProt Q9NRA0); experiment: Inhibition of recombinant human SphK2 expressed in baculovirus infected Sf9 cells assessed as decrease in [33P]S1P production using varying level of D-erythro-sphingosine as substrate in presence of [gamma33P]-ATP by scintillation proximity assay
T2 sequence (Q9NRA0 whole entry): T1 sequence (whole entry)

[4] = system: Saccharomyces cerevisiae; experiment: Toxicity against Saccharomyces cerevisiae KYA1 assessed as cell death at >3 uM incubated for 24 to 48 hrs; format: organism-based; settings: in vivo
[5] = target: T3, Sphingosine kinase 2 (Mus musculus, UniProt Q9JIA7); experiment: Inhibition of recombinant mouse SphK2 expressed in baculovirus infected Sf9 insect cells using D-erythro-sphingosine as substrate measured after 30 mins in presence of [gamma32P]-ATP by liquid scintillation counting method
T3 sequence (Q9JIA7 whole entry): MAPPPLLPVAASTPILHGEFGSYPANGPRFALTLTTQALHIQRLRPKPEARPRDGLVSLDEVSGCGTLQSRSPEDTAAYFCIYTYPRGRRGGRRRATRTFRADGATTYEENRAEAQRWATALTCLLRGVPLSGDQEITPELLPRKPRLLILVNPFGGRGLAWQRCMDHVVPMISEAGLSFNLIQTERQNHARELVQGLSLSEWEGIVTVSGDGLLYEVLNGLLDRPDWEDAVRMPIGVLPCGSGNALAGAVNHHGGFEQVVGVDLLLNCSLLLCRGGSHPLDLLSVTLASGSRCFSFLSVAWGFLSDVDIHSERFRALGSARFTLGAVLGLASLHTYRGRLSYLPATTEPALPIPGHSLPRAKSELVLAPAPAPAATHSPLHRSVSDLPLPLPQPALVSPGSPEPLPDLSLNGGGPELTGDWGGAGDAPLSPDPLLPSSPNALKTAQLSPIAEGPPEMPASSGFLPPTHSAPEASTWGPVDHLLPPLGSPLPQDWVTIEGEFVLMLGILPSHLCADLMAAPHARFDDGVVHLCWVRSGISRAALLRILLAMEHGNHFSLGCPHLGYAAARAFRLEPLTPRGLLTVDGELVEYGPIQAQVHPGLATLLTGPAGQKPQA

[6] = system: Mus musculus; experiment: In vivo inhibition of SphK2 in C57BL/6 mouse assessed as increase in sphingosine-1-phosphate level in blood at 10 mg/kg, ip administered as single dose and measured at 4 hrs post-treatment by LC-MS/MS analysis relative to control; format: functional
In short: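 Male C57BL/6 mice, 8–10 weeks old, given one i.p. injection of 10 mg/kg or vehicle (2% hydroxypropyl-β-cyclodextrin). Whole blood taken from the retro-orbital sinus at 0.5, 1, 2, 4, 6 and 8 h. 10 μL of blood processed for S1P by LC-MS/MS. S1P compared with vehicle-injected controls by unpaired t-test.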

[7] = system: Mus musculus; experiment: In vivo inhibition of SphK2 in C57BL/6 mouse assessed as Cmax required for two-fold increase in sphingosine-1-phosphate level in blood at 10 mg/kg, ip administered as single dose measured after 4 hrs by LC-MS/MS analysis; format: functional, organism-based; design: dose 10 mg/kg
In short: (§2)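 Male C57BL/6 mice, 8–10 weeks old, received a single i.p. dose of vehicle or 10 mg/kg inhibitor in 2% hydroxypropyl-β-cyclodextrin. Retro-orbital whole blood was taken at 0.5, 1, 2, 4, 6 and 8 h. 10 μL of blood was analysed by LC/MS for S1P and compound. Groups were compared to vehicle by unpaired t-test.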

[8] = system: Mus musculus; experiment: In vivo inhibition of SphK2 in C57BL/6 mouse assessed as increase in sphingosine-1-phosphate level in blood at 10 mg/kg, ip administered as single dose and measured upto 6 hrs post-treatment by LC-MS/MS analysis; format: functional, organism-based; in short: as §2
[9] = system: Rattus norvegicus; experiment: Decrease in sphingosine-1-phosphate level in rat blood at 10 mg/kg relative to control; format: functional

| inhibition [1] [%] | SMILES | further results |
| --- | --- | --- |
| 35 | N=C(N)N1CCC[C@H]1c1nc(-c2ccc(OCc3ccc(C(F)(F)F)cc3)cc2C(F)(F)F)no1 | – |
| 3 | CCCCCCCCOc1ccc(-c2noc([C@@H]3CCCN3C(=N)N)n2)cc1 | inhibition [2]: 8% |
| 12 | N=C(N)N1CCC[C@H]1c1nc(-c2ccc(OCc3ccc(C(F)(F)F)cc3)c(-c3ccc(C(F)(F)F)cc3)c2)no1 | – |
| 24 | N=C(N)N1CCC[C@H]1c1nc(-c2ccc(OCc3ccc(C(F)(F)F)cc3)c(Br)c2)no1 | – |
| 31 | N=C(N)N1CCC[C@H]1c1nc(-c2ccc(OCc3ccc(C(F)(F)F)cc3)c(-c3ccc(F)cc3)c2)no1 | – |
| 52 | Cl.N=C(N)N1CCC[C@H]1c1nc(-c2ccc(OCc3ccc(C(F)(F)F)cc3)c(C3CC3)c2)no1 | Ki [3]: 186 nM; Activity [4]: Toxic |
| 42 | CCc1cc(-c2noc([C@@H]3CCCN3C(=N)N)n2)ccc1OCc1ccc(C(F)(F)F)cc1.Cl | Activity [4]: Toxic |
| 33 | N=C(N)N1CCC[C@H]1c1nc(-c2ccc(OCc3ccc(C(F)(F)F)cc3)c(Cl)c2)no1 | – |
| 40 | N=C(N)N1CCC[C@H]1c1nc(-c2ccc(OCc3ccc(C(F)(F)F)cc3)cc2Cl)no1 | – |
| 23 | Cc1cc(-c2noc([C@@H]3CCCN3C(=N)N)n2)cc(C)c1OCc1ccc(C(F)(F)F)cc1 | – |
| 60 | CCCc1cc(-c2noc([C@@H]3CCCN3C(=N)N)n2)ccc1OCc1ccc(C(F)(F)F)cc1.Cl | Ki [3]: 201 nM; Activity [4]: Toxic |
| 67 | CC(C)c1cc(-c2noc([C@@H]3CCCN3C(=N)N)n2)ccc1OCc1ccc(C(F)(F)F)cc1.Cl | Ki [3]: 192 nM; Activity [4]: Toxic |
| 8 | N=C(N)N1CCC[C@H]1c1nc(-c2ccc(OCc3ccc(C(F)(F)F)cc3)c(-c3ccncc3)c2)no1 | – |
| 66 | CC(C)(C)c1cc(-c2noc([C@@H]3CCCN3C(=N)N)n2)ccc1OCc1ccc(C(F)(F)F)cc1.Cl | Ki [3]: 197 nM; Activity [4]: Toxic |
| 59 | C=CCc1cc(-c2noc([C@@H]3CCCN3C(=N)N)n2)ccc1OCc1ccc(C(F)(F)F)cc1.Cl | Activity [4]: Toxic |
| – | CCCCCCCCOc1ccc(-c2noc([C@@H]3CCCN3C(=N)N)n2)cc1C(F)(F)F | Ki [5]: 400 nM |
| 2 | N=C(N)N1CCC[C@H]1c1nc(-c2ccc(OCc3ccc(C(F)(F)F)cc3)cc2)no1 | – |
| 33 | N=C(N)N1CCC[C@H]1c1nc(-c2ccc(OCc3ccc(C(F)(F)F)cc3)c([N+](=O)[O-])c2)no1 | – |
| 65 | Cl.N=C(N)N1CCC[C@H]1c1nc(-c2ccc(OCc3ccc(C(F)(F)F)cc3)c(C(F)(F)F)c2)no1 | fold change (FC) [6]: 2; Ki [3]: 89 nM; inhibition [2]: 77%; Activity [4]: Toxic; Cmax [7]: 8 µM; inhibition [8]: Active |
| 15 | COc1cc(-c2noc([C@@H]3CCCN3C(=N)N)n2)ccc1OCc1ccc(C(F)(F)F)cc1 | – |
| – | CCCCCCCCc1ccc(-c2noc(C[C@@H]3CCCN3C(=N)N)n2)cc1 | inhibition in vivo at 10 mg/kg [9]: 80% |
| 3 | Cc1cc(-c2noc([C@@H]3CCCN3C(=N)N)n2)ccc1OCc1ccc(C(F)(F)F)cc1 | – |
| 28 | N=C(N)N1CCC[C@H]1c1nc(-c2ccc(OCc3ccc(C(F)(F)F)cc3)c(-c3ccccc3)c2)no1 | – |
| 23 | N=C(N)N1CCC[C@H]1c1nc(-c2ccc(OCc3ccc(C(F)(F)F)cc3)c(F)c2)no1 | – |
